Experiment [1] has as its target T1, Prostaglandin G/H synthase 2 (Homo sapiens) (UniProt P35354).
T1 sequence (whole entry): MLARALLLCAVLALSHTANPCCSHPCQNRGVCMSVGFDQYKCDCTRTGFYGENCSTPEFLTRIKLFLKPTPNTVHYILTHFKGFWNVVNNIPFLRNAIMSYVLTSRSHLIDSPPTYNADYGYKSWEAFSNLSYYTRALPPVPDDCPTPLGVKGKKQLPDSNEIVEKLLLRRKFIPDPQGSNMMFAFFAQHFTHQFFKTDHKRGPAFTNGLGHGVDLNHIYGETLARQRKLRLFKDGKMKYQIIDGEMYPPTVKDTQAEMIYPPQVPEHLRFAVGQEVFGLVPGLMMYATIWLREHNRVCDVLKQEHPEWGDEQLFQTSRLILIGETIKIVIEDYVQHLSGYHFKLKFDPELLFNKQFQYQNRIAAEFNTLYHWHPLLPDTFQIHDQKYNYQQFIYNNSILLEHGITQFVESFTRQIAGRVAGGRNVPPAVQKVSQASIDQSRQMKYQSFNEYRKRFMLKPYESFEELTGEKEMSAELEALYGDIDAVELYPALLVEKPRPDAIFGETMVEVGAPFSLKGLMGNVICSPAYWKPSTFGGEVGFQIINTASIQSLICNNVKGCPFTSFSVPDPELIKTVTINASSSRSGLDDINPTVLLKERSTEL
Kind of experiment: Inhibition of COX2 (unknown origin) assessed as reduction in PGG2 to PGH2 conversion by measuring N,N,N',N'-tetramethyl-p-phenylenediamine oxidation at 100 uM by spectrophotometry.

Experiment [2] addresses T2, Polyunsaturated fatty acid lipoxygenase ALOX15 (Homo sapiens) (UniProt P16050).
T2 sequence (whole entry): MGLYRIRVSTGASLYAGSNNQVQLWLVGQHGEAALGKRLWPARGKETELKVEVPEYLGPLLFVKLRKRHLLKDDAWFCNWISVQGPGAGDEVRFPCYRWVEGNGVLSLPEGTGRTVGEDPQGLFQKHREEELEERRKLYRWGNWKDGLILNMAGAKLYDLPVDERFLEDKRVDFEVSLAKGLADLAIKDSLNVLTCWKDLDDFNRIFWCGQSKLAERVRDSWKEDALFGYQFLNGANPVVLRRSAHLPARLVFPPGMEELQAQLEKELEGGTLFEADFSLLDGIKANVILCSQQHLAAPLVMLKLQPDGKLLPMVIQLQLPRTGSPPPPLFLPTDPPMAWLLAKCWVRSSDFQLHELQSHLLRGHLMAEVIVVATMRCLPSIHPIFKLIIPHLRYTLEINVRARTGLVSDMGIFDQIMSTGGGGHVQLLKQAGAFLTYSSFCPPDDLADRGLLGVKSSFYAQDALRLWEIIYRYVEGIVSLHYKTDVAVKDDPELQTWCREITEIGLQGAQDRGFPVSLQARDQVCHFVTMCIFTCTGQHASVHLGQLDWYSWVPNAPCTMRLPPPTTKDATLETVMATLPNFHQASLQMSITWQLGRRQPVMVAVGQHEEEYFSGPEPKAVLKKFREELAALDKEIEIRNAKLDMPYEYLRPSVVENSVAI
The experiment can be described thus: Activation of 15-LOX in human PMN assessed as 5-HETE production at 6.2 to 40 uM pre-incubated for 15 mins before A23187, Ca2+ and Mg2+ stimulation for 1 hr by LC-MS method. An outline of the steps:
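PMNs preincubated 15 min at 37 °C with compound or vehicle, then stimulated 1 h at 37 °C with 10 μM A23187 plus 2 mM Ca2+ and 2 mM Mg2+. Reactions stopped with cold methanol. Eicosanoids quantified by LC-MS.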

For experiment [3], the target named is T3, Polyunsaturated fatty acid lipoxygenase ALOX15 (Homo sapiens, UniProt P16050).
T3 sequence (P16050 whole entry): T2 sequence (whole entry)
The experiment can be described thus: Binding affinity to wild-type His6-tagged human 15-LOX expressed in Escherichia coli Rosetta DE3 by SPR assay. Summed up: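 15-LOX amine-coupled to a CM5 chip at 800 RU, 25 °C, in PBS-P pH 7.4. Compound concentrations in 5% DMSO injected serially; regenerated by buffer washing. KD from Hill fit of response units.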
On the technique in general: In SPR one partner is held on a chip, and binding of the other changes the refractive index at the surface.

Experiment [4] has as its target T2, Polyunsaturated fatty acid lipoxygenase ALOX15 (Homo sapiens). The experiment can be described thus: Activation of 15-LOX in human whole blood assessed as reduction in TXB2 production at 100 uM pre-incubated for 20 mins before stimulation with LPS and A23187 for 120 mins in presence of 2 uM 5-LOX inhibitor Zileuton by LC-MS/MS method. Type of experiment: tissue-based. An outline of the steps:
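Human blood preincubated 20 min at 37 °C with DMSO vehicle or compound in DMSO. LPS added at 100 μg/mL for 24 h at 37 °C, then A23187 at 20 μg/mL final. Samples frozen in liquid nitrogen at time points, lysed by freeze–thaw, with PGB2 internal standard. Analysed by C18 LC-MRM MS, negative ion. Change = control-normalized concentration minus 1, ×100%; 120 min value from AUC.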

Calls of active or inactive are those of the source. The calls are words filed in the database; no cut-off is given here. Where only a bound is given, the exact number is not on record here.

The term inhibition denotes the change of the read-out against control, counted positive when it falls. For orientation: Kd means the equilibrium constant for the complex coming apart. Low values mean higher affinity, high ones lower affinity. `CN1CCN(CC(=O)N2N=C3/C(=C/c4ccccc4)CCCC3C2c2ccccc2)CC1` (centres undefined): in experiment [1], the inhibition is less than 5%. Besides, the outcome in experiment [2] and in experiment [4] was Active. This molecule also had a Kd in experiment [3] of 3.9 µM.

Values taken from ChEMBL document CHEMBL3817796, “Discovery of Novel 15-Lipoxygenase Activators To Shift the Human Arachidonic Acid Metabolic Network toward Inflammation Resolution” (J Med Chem, 2016).
